Data: PubChem BioAssay AID2445 (The Scripps Research Institute Molecular Screening Center, 2010)
Among all 320,000 compounds or so, about 200 (0.062%) were called active.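 How the source made its calls: active means activation above that plate's cutoff, the mean activation of tested compounds plus 3 SD (cut at about 6.6% in these data, passing the limit was not always enough); inactive means the rest.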 The entries come from a sample that favours actives as a whole.

Target: Oxytocin receptor (Homo sapiens) (UniProt P30559)
Test: enhancers of oxytocin-evoked OXTR calcium signal – fluorescence, CHO-OTR cells, Fluo-8 calcium, primary screen (AID 2445);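 further: 100% uses oxytocin at 75 nM as the full agonist control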
Conditions: Fluo-8 calcium fluorescence, potentiator mode, at 3 µM, active compounds read high, 0% = oxytocin EC15, 100% = EC100
Method in brief: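 Measured by – Fluo-8 calcium dye fluorescence · Test system – human OTR in CHO cells · Dosing – one concentration, 3.0 µM compound · Controls – EC15 oxytocin alone as 0%, 75 nM oxytocin as 100% · Evaluation – normalized max/min fluorescence ratio, % activation · Timing – 6 min pre-incubation, 100 s read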

Sequence of Oxytocin receptor (Homo sapiens) (P30559 whole entry, looked up): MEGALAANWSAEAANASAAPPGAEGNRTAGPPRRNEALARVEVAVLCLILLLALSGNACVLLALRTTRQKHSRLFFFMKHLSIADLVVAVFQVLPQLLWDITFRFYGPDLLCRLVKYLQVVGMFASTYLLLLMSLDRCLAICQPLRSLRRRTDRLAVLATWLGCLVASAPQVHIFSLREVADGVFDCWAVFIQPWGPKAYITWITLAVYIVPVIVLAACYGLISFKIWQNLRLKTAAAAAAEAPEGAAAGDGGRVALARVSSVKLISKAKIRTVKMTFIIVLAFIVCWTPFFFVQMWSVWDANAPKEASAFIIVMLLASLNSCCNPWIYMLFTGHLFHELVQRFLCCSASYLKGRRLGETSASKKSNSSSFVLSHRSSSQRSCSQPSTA

SMILES | activation
CCS(=O)(=O)n1nc(-c2ccccc2)nc1SCc1ccccc1 | 0.8% (inactive)
O=P(O)(CP(=O)(c1ccccc1)c1ccccc1)c1ccccc1 | -9.44% (inactive)
O=C1CCCc2nn(-c3ccccc3)nc21 | -20.3% (inactive)
O=C(Nc1ccccc1C(=O)N1CCOCC1)c1ccc(Cl)cc1 | -4.35% (inactive)
Cc1ccc(Cl)cc1NC(=O)CN1CCN(S(=O)(=O)N2CCOCC2)CC1 | -9.03% (inactive)
O=C(CCc1nnc2ccc(NCc3ccccc3Cl)nn12)NCC1CCN(C2CCCC2)C1 (configuration not stated) | -8.06% (inactive)
COc1cc2c(cc1OC)C(c1ccc(C)o1)CC(=O)N2 (configuration not stated) | 6.71% (active)
COc1ccccc1CNS(=O)(=O)CC12CCC(CC1=O)C2(C)C (configuration not stated) | -12.6% (inactive)
Cc1cc(C)cc(N(CCC#N)C(=O)CN2C(=O)NC3(CCCC3)C2=O)c1 | -5.16% (inactive)
CCc1nn(CCCC(=O)NCc2ccc(C)cc2)c(=O)c2cc3occc3n12 | -17.3% (inactive)
Cc1ccc(-c2nnc(-n3nnc4ccccc43)c3ccccc23)cc1 | -11.2% (inactive)
Cc1cc(C)cc(NC(=O)CN2C(=O)c3ccccc3C2=O)c1 | -3.2% (inactive)
CCOC(=O)C1=C(C)OC(N)=C(C#N)C1c1cncc(-c2ccc(F)cc2)c1 (configuration not stated) | -4.76% (inactive)
O=C(Nc1ccc(F)cc1)C1CCN(C(=O)c2ccc([N+](=O)[O-])cc2)CC1 | -7.48% (inactive)
Cc1cccc2c1-c1sc(C(=O)NCCCN3CCc4ccccc4C3)cc1CO2 | -6.4% (inactive)
Cc1cccc(OCC(O)CN2CCN(S(=O)(=O)c3ccc(C)cc3C)CC2)c1 (configuration not stated) | -12% (inactive)
O=C(NCc1ccc(Cl)cc1)C(=O)NCC1CCCN1S(=O)(=O)c1cccs1 (configuration not stated) | -5.47% (inactive)
O=C(COC(=O)c1ccc(F)cc1F)Nc1ncccn1 | -2.64% (inactive)
Cc1ccc(N2C(=O)CN=C2Nc2nc(C)cc(C)n2)cc1 | -1.27% (inactive)
CC(C)(CNC(=O)CNC(=O)C1CCCCC1)N1CCOCC1 | -6.61% (inactive)
O=C(NCc1ccccc1)C1CCN(C(=O)Cc2ccccc2)CC1 | -0.95% (inactive)
Cc1ccc(N/N=C2\COC(C)(C)CC2=O)cc1 | -4.26% (inactive)

SMILES | activation
CCCC(NC(=O)c1ccccc1)c1nc2ccccc2n1Cc1ccc(C(=O)OC)o1 (configuration not stated) | 4.77% (inactive)
Cc1ccccc1Cn1c2ccccc2c2cnn(CC(=O)NCc3ccco3)c(=O)c21 | 1.81% (inactive)
CC(=O)c1ccc(OCC(O)CN2CCN(S(=O)(=O)c3cccc(Br)c3)CC2)cc1 (configuration not stated) | -10.6% (inactive)
O=C(NCC(c1ccco1)N1CCc2ccccc21)c1cccc(F)c1 (configuration not stated) | -9.25% (inactive)
Cc1cc(NC(=O)CSc2nc(=O)cc(N)n2-c2ccc(F)cc2)no1 | 0.45% (inactive)
CCC(=O)N1CCN=C1SCc1ccc(F)cc1 | -4.47% (inactive)
CCN(CC(=O)NCc1cccs1)C(=O)c1cccc(S(=O)(=O)Nc2ccccc2OC)c1 | -5.42% (inactive)
CN(C(=O)c1cccc(NC(=O)Cc2ccc([N+](=O)[O-])cc2)c1)C1CCC1 | -0.31% (inactive)
Cc1ccc(S(=O)(=O)Nc2nc(CN3CCOCC3)nc3sc(C)c(C)c23)cc1 | 4.74% (inactive)
CCc1cc2c(SCC(=O)Nc3ncc(Cl)c(C)c3Cl)ncnc2s1 | -3.54% (inactive)
C=CCNC(=O)COC(=O)CNC(=O)c1cc(Cl)cc([N+](=O)[O-])c1 | 6.81% (inactive)
CS(=O)(=O)Nc1ccccc1C(=O)OCC(=O)NC1CC1 | -5.14% (inactive)
COc1ccc(CNc2cc(C)cc(C)c2)cc1OC | -5.89% (inactive)
C=CCN(N=Nc1cccc([N+](=O)[O-])c1)c1cccc([N+](=O)[O-])c1 | -14.2% (inactive)
C/C(=N\NC(=O)c1ccc(C)cc1)C1C(=O)c2ccccc2C1=O | -16.2% (inactive)
COc1ccc(CCNC(=O)CCc2cn(C)c3ccccc23)c(OC)c1 | -6.44% (inactive)
Cc1ccc(CNS(=O)(=O)c2ccc3c(c2)N(C)CCO3)cc1 | -5.63% (inactive)
Cc1c(-c2nn(C)c(=O)c3ccccc23)oc2ccc(F)cc2c1=O | -8.96% (inactive)
COc1ccc2[nH]c(=O)c(CN(Cc3cccnc3)S(=O)(=O)c3ccccc3F)cc2c1 | -13.1% (inactive)
CCO[C@H]1OC(C(=O)Nc2ccccc2)=C[C@@H](C2CC2)[C@@H]1CCCO | -3.89% (inactive)
CC(OC(=O)c1c(F)cccc1F)C(=O)NCCC1=CCCCC1 (configuration not stated) | -1.25% (inactive)
O=C1/C(=C/c2ccc3c(c2)OCO3)Oc2cc(OCC(=O)N3CC(O)C[C@H]3C(=O)O)ccc21 (some centres not stated) | -2.05% (inactive)

SMILES | activation
COc1ccc([C@H]2[C@H](C(C)=O)N3N=Cc4ccccc4C3C23C(=O)OC(C)(C)OC3=O)cc1 (some centres not stated) | -5.56% (inactive)
CCCCn1c(N)c(N2CCOCC2)c(=O)n(CC(=O)NCCc2ccccc2)c1=O | 14.8% (active)
Cn1cccc1C(=O)N1CCc2ccccc2C1 | -4.4% (inactive)
CCc1ccc(C(=O)NC(=S)Nc2ccccc2N2CCOCC2)cc1 | -6.63% (inactive)
Cc1nc2cc(NCc3cccs3)ccc2n1C | -14.8% (inactive)
O=S1(=O)CCOC[C@H](CC2CCCCC2)N1Cc1ccc(F)cc1 | 0.09% (inactive)
O=C(NCCCN1CCCCC1)C1CCCN(c2ncnc3c2nc2n3CCCCC2)C1 (configuration not stated) | -5.62% (inactive)
Cc1ccc(CS(=O)(=O)CCC(=O)NC2CC2)cc1 | 0.82% (inactive)
Cc1cccc(N2CCN(C(=O)CN(C)S(=O)(=O)c3ccc4c(c3)CCC(=O)N4)CC2)c1C | -9.67% (inactive)
Cc1ccc(N2C(=O)C3C(c4ccccc4)(C2=O)C3(c2ccccc2)c2ccccc2)cc1 (configuration not stated) | -5.54% (inactive)
O=C(CNC(=O)c1ccc2ccccc2c1)Nc1ncccc1O | 1.14% (inactive)
CCOC(=O)c1ccccc1NC(=O)c1c(N)n(C)c(=O)[nH]c1=O | -5.38% (inactive)
Brc1ccc(-c2n(-c3ccccn3)c3ccccc3[n+]2-c2ccccn2)cc1 | -4.84% (inactive)
CC1CCCCC12NC(=O)N(CC(=O)Nc1ccc(S(=O)(=O)Nc3ncccn3)cc1)C2=O (configuration not stated) | 1.55% (inactive)
CCc1c(SCCC(=O)O)nc2ccccc2c1C | 2.81% (inactive)
COc1ccc(SCc2noc(C(=O)NCC3CCCO3)c2C(=O)O)cc1 (configuration not stated) | 3.88% (inactive)
Cc1ccc(S(=O)(=O)N(CCCN(C)C)Cc2ccc3c(c2)OCO3)cc1 | -1.86% (inactive)
CC1CCC2CCCCC2N1C(=O)c1cc([N+](=O)[O-])cc([N+](=O)[O-])c1 (configuration not stated) | -6.56% (inactive)
CC(C)CN(C(=O)CSc1ncnc2sccc12)C1CCS(=O)(=O)C1 (configuration not stated) | -5.65% (inactive)
COc1cccc(NC(=O)CSc2nnc(Cc3ccc(OC)c(OC)c3)o2)c1 | -7.75% (inactive)
O=C(O)c1ccc2c(=O)n3c(nc2c1)/C(=C/c1ccc(OC(F)F)cc1OC(F)F)CC3 | 1.58% (inactive)
CCCCCCSc1ccc([C@@H]2[C@@H]3C(=O)N(CC)C(=O)[C@@H]3[C@]3(C(=O)OC)CCCCN23)cc1OC | -12.2% (inactive)

SMILES | activation
COc1ccccc1CSc1ncc(-c2ccc([N+](=O)[O-])cc2)[nH]1 | -15.7% (inactive)
COc1ccc(S(=O)(=O)N2CCOC2CNC(=O)C(=O)NCc2ccncc2)cc1C (configuration not stated) | 2.91% (inactive)
CN1C(=O)[C@H]2[C@@H](C3CC3)N3C(=O)CN(Cc4ccccc4)C(=O)[C@@]3(C)[C@H]2C1=O | -2.37% (inactive)
COC(=O)C1(C)CC1(c1ccccc1)c1ccccc1 (configuration not stated) | -14.7% (inactive)
COCCCNC(=O)CSc1nc2ccc(N3CCOCC3)cc2c(=O)n1CCc1ccccc1 | -1.26% (inactive)
COc1ccc(-c2nc3cnccn3c2NC2CCCCC2)cc1-c1cccc(Cl)c1 | -2.33% (inactive)
CN(C)c1cc(N)c2ccccc2n1 (tested in a mixture with another compound) | -14.8% (inactive)
Cc1ccc(OCC(O)CN2CCN(CC(O)COc3ccc(C)cc3Cl)CC2)c(Cl)c1 (configuration not stated) | 12.6% (active)
CC1CCCC(NC(=O)CSc2nccn2C)C1C (configuration not stated) | -21.1% (inactive)
O=C(Nn1cc(C(=O)N2CCN(c3ccccc3F)CC2)c2ccccc2c1=O)c1cnccn1 | -16.9% (inactive)
CCCCCCNS(=O)(=O)c1ccccc1Br | -3.1% (inactive)
Cc1nc(CNS(=O)(=O)c2ccc(Oc3ccccc3)cc2)cs1 | -14.3% (inactive)
Cc1nc(NCc2ccccc2)c(C(N)=O)c2c1COC(C)(C)C2 | -7.89% (inactive)
Cn1c(N)c(C(=O)COC(=O)c2ccccc2NCc2ccco2)c(=O)n(C)c1=O | -14.4% (inactive)
CC(Oc1ccc(F)cc1)C(=O)Nc1ccccc1C(=O)NC1CC1 (configuration not stated) | 2.5% (inactive)
CC(C)Oc1ccccc1C(=O)NC(CO)C(=O)O (configuration not stated) | 7% (inactive)
Nc1cc(OC(=O)c2ccccc2Br)nn1S(=O)(=O)c1ccccc1 | -18.3% (inactive)
NS(=O)(=O)c1cc(C(=O)OCC(=O)NNC(=O)c2ccccc2)ccc1Cl | -5.64% (inactive)
CCOc1ccc(CNC(=O)CCC(=O)N2CCSc3ccccc32)cc1 | -5.95% (inactive)
OC(c1ccc(Cl)cc1)C(CN1CCOCC1)c1ccccc1 (configuration not stated) | -9.47% (inactive)
CCCCNc1c(-c2cccc(Sc3ccc(OC)cc3)c2)nc2ccccn12 | -2.7% (inactive)
